According to ChEMBL document CHEMBL1148311, “Synthesis of novel potent dipeptidyl peptidase IV inhibitors with enhanced chemical stability: interplay between the N-terminal amino acid alkyl side chain and the cyclopropyl group of alpha-aminoacyl-l-cis-4,5-methanoprolinenitrile-based inhibitors” (J Med Chem, 2004):

Legend:
[1] = Half-life in phosphate buffer at 39.5 C and pH 7.2; assay type: ADME
Summary of the method: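 Aqueous solution stability of the dipeptide nitriles in phosphate buffer, pH 7.2, 39.5 °C. Reaction rate followed as disappearance of starting material by reverse-phase HPLC.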

[2] = target: Dipeptidyl peptidase 4 (Sus scrofa, UniProt P22411); test: In vitro inhibition of porcine Dipeptidylpeptidase IV.
Dipeptidyl peptidase 4, sequence (P22411 whole entry): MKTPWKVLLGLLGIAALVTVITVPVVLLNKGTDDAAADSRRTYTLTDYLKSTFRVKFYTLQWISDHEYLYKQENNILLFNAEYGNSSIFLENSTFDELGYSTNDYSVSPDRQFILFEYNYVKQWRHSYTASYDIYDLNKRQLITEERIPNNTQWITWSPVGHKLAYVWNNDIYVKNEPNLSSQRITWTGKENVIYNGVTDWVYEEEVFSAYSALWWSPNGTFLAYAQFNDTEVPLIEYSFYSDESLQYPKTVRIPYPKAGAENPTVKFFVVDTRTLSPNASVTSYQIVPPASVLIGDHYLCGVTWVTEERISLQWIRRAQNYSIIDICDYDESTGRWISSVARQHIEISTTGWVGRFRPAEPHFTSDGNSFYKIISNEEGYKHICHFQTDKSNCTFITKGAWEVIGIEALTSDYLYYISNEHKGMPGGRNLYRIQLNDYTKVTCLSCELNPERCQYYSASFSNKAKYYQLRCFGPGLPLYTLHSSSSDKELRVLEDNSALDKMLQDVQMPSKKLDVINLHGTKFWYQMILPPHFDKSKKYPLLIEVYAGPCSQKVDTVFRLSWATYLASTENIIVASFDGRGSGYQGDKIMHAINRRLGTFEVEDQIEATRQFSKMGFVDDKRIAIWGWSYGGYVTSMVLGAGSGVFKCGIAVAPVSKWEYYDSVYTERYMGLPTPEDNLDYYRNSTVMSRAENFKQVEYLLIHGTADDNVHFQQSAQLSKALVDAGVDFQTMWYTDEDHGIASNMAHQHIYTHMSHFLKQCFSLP

Compound	half-life [1]	Ki [2]
CC(C)(C)[C@H](N)C(=O)N1CCC[C@H]1C#N.O=C(O)C(F)(F)F	27 h	–
CCC(C)C(N)C(=O)N1CCC[C@H]1C#N.Cl (some centres undefined)	5 h	–
CC1(C(N)C(=O)N2C(C#N)C[C@@H]3C[C@@H]32)CCC1 (some centres undefined)	–	11 nM
N#CC1C[C@@H]2C[C@@H]2N1C(=O)C(N)C1CCC1 (some centres undefined)	–	12 nM
CCC(C)[C@H](N)C(=O)N1C(C#N)C[C@@H]2C[C@@H]21.O=C(O)C(F)(F)F (some centres undefined)	22 h	25 nM
CCC(C)[C@H](N)C(=O)N1C[C@H]2C[C@H]2C1C#N.O=C(O)C(F)(F)F (some centres undefined)	4 h	15 nM
CN[C@H](C(=O)N1C(C#N)C[C@@H]2C[C@@H]21)C(C)C (some centres undefined)	–	1940 nM
N#CC1C[C@@H]2C[C@@H]2N1C(=O)[C@@H](N)Cc1ccccc1 (some centres undefined)	–	65 nM
N#CC1C[C@@H]2C[C@@H]2N1C(=O)C(N)C1CCCCC1.O=C(O)C(F)(F)F (some centres undefined)	19 h	15 nM
CCC(C)[C@H](N)C(=O)N1C(C#N)C[C@H]2C[C@H]21 (some centres undefined)	–	1620 nM
CC(C)(C)[C@H](N)C(=O)N1C[C@H]2C[C@H]2C1C#N.O=C(O)C(F)(F)F (some centres undefined)	4 h	14 nM
N#CC1C[C@@H]2C[C@@H]2N1C(=O)C(N)C1CCCC1 (some centres undefined)	–	4 nM
CC1(C(N)C(=O)N2C(C#N)C[C@@H]3C[C@@H]32)CCCC1.O=C(O)C(F)(F)F (some centres undefined)	24 h	7 nM
CC(C)[C@H](N)C(=O)N1C[C@H]2C[C@H]2C1C#N.O=C(O)C(F)(F)F (some centres undefined)	2 h	12 nM
CC(C)[C@H](N)C(=O)N1C(C#N)C[C@H]2C[C@H]21.O=C(O)C(F)(F)F (some centres undefined)	28 h	29 nM
CC(C)(C)[C@H](N)C(=O)N1C(C#N)C[C@@H]2C[C@@H]21 (some centres undefined)	42 h	7 nM
CSCC[C@H](N)C(=O)N1C(C#N)C[C@@H]2C[C@@H]21 (some centres undefined)	–	135 nM
N#CC1C[C@@H]2C[C@@H]2N1C(=O)C1CCCCN1 (some centres undefined)	–	10000 nM
N#CC1C[C@@H]2C[C@@H]2N1C(=O)[C@@H](N)Cc1c[nH]c2ccccc12 (some centres undefined)	–	230 nM
CC1(C(N)C(=O)N2C(C#N)C[C@@H]3C[C@@H]32)CCCCC1 (some centres undefined)	–	8 nM
CCC(C)[C@H](N)C(=O)N1CC[C@@H]2C[C@@]21C#N (some centres undefined)	–	7500 nM
